Reference: ChEMBL document CHEMBL1649319, “In vitro antifungal activities of isavuconazole and comparators against rare yeast pathogens” (2010)
≈ marks a conversion by molar mass, not a printed value.

What was measured:
Type in all cases: functional
Rhodotorula mucilaginosa [1] = test: Antifungal activity against Rhodotorula mucilaginosa after 48 hrs by broth microdilution method
In short: (§1)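 CLSI M27-A3 broth microdilution. Isolates were identified by ITS1-5.8S-ITS2 sequencing, kept at −70°C in sterile water, and revived on potato dextrose or Sabouraud agar. Drug ranges in wells were 0.015–16 or 0.125–128 μg/ml, depending on the agent. Plates were incubated at 35°C and MICs read visually at 48 h. QC strains were C. krusei ATCC 6258 and C. parapsilosis ATCC 22019.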

[2] = Antifungal activity against Trichosporon jirovecii after 48 hrs by Etest; details: Cutaneotrichosporon jirovecii
In short: (§2)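 Etest on 2% glucose-RPMI agar. Yeast suspensions were swabbed across the plates and strips applied, then incubated at 35°C for 48 h. MIC was the lowest concentration where the elliptical inhibition zone border met the strip scale. Each reading was raised to the next 2-fold dilution on the CLSI scale and converted to log2. Isolates were revived from −70°C stocks on potato dextrose or Sabouraud agar.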

Trichosporon [3] = test: Antifungal activity against Trichosporon sp. after 3 days by broth microdilution method; details: 72 h
Trichosporon inkin [4] = test: Antifungal activity against Trichosporon inkin after 48 hrs by Etest; in short: as §2
Saccharomyces cerevisiae [5] = test: Antifungal activity against Saccharomyces cerevisiae after 5 days by broth microdilution method; details: 120 h
Rhodotorula mucilaginosa [6] = test: Antifungal activity against Rhodotorula mucilaginosa after 7 days by broth microdilution method; details: 168 h
[7] = test system: Cutaneotrichosporon mucoides; test: Antifungal activity against Trichosporon mucoides after 48 hrs by broth microdilution method; in short: as §1
Magnusiomyces capitatus [8] = test: Antifungal activity against Dipodascus capitatus after 4 days by Etest; details: 96 h
[9] = Antifungal activity against Trichosporon domesticum after 48 hrs by broth microdilution method; details: Apiotrichum domesticum; in short: as §1
Magnusiomyces capitatus [10] = test: Antifungal activity against Dipodascus capitatus after 48 hrs by broth microdilution method; in short: as §1
Trichosporon asahii [11] = test: Antifungal activity against Trichosporon asahii after 48 hrs by broth microdilution method; in short: as §1
Trichosporon inkin [12] = test: Antifungal activity against Trichosporon inkin after 48 hrs by broth microdilution method; in short: as §1
[13] = Antifungal activity against Trichosporon domesticum after 48 hrs by Etest; details: Apiotrichum domesticum; in short: as §2
Trichosporon [14] = test: Antifungal activity against Trichosporon sp. after 4 days by Etest; details: 96 h
Magnusiomyces capitatus [15] = test: Antifungal activity against Dipodascus capitatus after 3 days by broth microdilution method; details: 72 h
[16] = test system: Cutaneotrichosporon mucoides; test: Antifungal activity against Trichosporon mucoides assessed as percent susceptible/dose-dependent isolates after 48 hrs by broth microdilution method
In short: (§3)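 Broth microdilution MICs (CLSI, 35°C, visual read at 48 h) were sorted into categories using CLSI M27-A3 triazole breakpoints. Susceptible was ≤1 or ≤8 μg/ml, SDD was 2 or 16–32 μg/ml, and resistant was ≥4 or ≥64 μg/ml, depending on the agent. Each category is the percentage of isolates falling in it.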

Magnusiomyces capitatus [17] = test: Antifungal activity against Dipodascus capitatus after 48 hrs by Etest; in short: as §2
[18] = test system: Cutaneotrichosporon mucoides; test: Antifungal activity against Trichosporon mucoides assessed as percent susceptible isolates after 48 hrs by broth microdilution method; in short: as §3
Saccharomyces cerevisiae [19] = test: Antifungal activity against Saccharomyces cerevisiae after 48 hrs by broth microdilution method; in short: as §1
[20] = Antifungal activity against Trichosporon jirovecii after 48 hrs by broth microdilution method; details: Cutaneotrichosporon jirovecii; in short: as §1
Rhodotorula mucilaginosa [21] = test: Antifungal activity against Rhodotorula mucilaginosa after 48 hrs by Etest; in short: as §2
Saccharomyces cerevisiae [22] = test: Antifungal activity against Saccharomyces cerevisiae after 48 hrs by Etest; in short: as §2
[23] = test system: Cutaneotrichosporon mucoides; test: Antifungal activity against Trichosporon mucoides after 48 hrs by Etest; in short: as §2
Trichosporon asahii [24] = test: Antifungal activity against Trichosporon asahii after 48 hrs by Etest; in short: as §2
Rhodotorula mucilaginosa [25] = test: Antifungal activity against Rhodotorula mucilaginosa after 7 days by Etest; details: 168 h

## C[C@@H](c1nc(-c2ccc(C#N)cc2)cs1)[C@](O)(Cn1cncn1)c1cc(F)ccc1F [ISAVUCONAZOLE]
Rhodotorula mucilaginosa [1]
  MIC50: 0.5 µg/mL (≈ 1.14 µM)
  MIC90: 2 µg/mL (≈ 4.57 µM)
[2]
  MIC50: 0.06 µg/mL (≈ 0.137 µM)
  MIC90: 0.125 µg/mL (≈ 0.286 µM)
Trichosporon [3]
  MIC50: 0.06 µg/mL (≈ 0.137 µM)
  MIC90: 0.5 µg/mL (≈ 1.14 µM)
Trichosporon inkin [4]
  MIC50: 0.06 µg/mL (≈ 0.137 µM)
  MIC90: 0.125 µg/mL (≈ 0.286 µM)
Saccharomyces cerevisiae [5]
  MIC50: 0.03 µg/mL (≈ 0.0686 µM)
  MIC90: 0.5 µg/mL (≈ 1.14 µM)
Rhodotorula mucilaginosa [6]
  MIC50: 0.5 µg/mL (≈ 1.14 µM)
  MIC90: 2 µg/mL (≈ 4.57 µM)
[7]
  MIC50: 0.06 µg/mL (≈ 0.137 µM)
  MIC90: 0.5 µg/mL (≈ 1.14 µM)
Magnusiomyces capitatus [8]
  MIC50: 0.125 µg/mL (≈ 0.286 µM)
  MIC90: 1 µg/mL (≈ 2.29 µM)
[9]
  MIC50: 0.06 µg/mL (≈ 0.137 µM)
  MIC90: 0.5 µg/mL (≈ 1.14 µM)
Magnusiomyces capitatus [10]
  MIC50: 0.06 µg/mL (≈ 0.137 µM)
  MIC90: 0.5 µg/mL (≈ 1.14 µM)
Trichosporon asahii [11]
  MIC50: 0.06 µg/mL (≈ 0.137 µM)
  MIC90: 0.5 µg/mL (≈ 1.14 µM)
Trichosporon inkin [12]
  MIC50: 0.06 µg/mL (≈ 0.137 µM)
  MIC90: 0.5 µg/mL (≈ 1.14 µM)
[13]
  MIC50: 0.06 µg/mL (≈ 0.137 µM)
  MIC90: 0.125 µg/mL (≈ 0.286 µM)
Trichosporon [14]
  MIC50: 0.06 µg/mL (≈ 0.137 µM)
  MIC90: 0.125 µg/mL (≈ 0.286 µM)
Magnusiomyces capitatus [15]
  MIC50: 0.06 µg/mL (≈ 0.137 µM)
  MIC90: 0.5 µg/mL (≈ 1.14 µM)
[16]
  MIC50: 0.06 µg/mL (≈ 0.137 µM)
  MIC90: 0.5 µg/mL (≈ 1.14 µM)
Magnusiomyces capitatus [17]
  MIC50: 0.125 µg/mL (≈ 0.286 µM)
  MIC90: 1 µg/mL (≈ 2.29 µM)
[18]
  MIC50: 0.06 µg/mL (≈ 0.137 µM)
  MIC90: 0.5 µg/mL (≈ 1.14 µM)
Saccharomyces cerevisiae [19]
  MIC50: 0.03 µg/mL (≈ 0.0686 µM)
  MIC90: 0.5 µg/mL (≈ 1.14 µM)
[20]
  MIC50: 0.06 µg/mL (≈ 0.137 µM)
  MIC90: 0.5 µg/mL (≈ 1.14 µM)
Rhodotorula mucilaginosa [21]
  MIC50: 1 µg/mL (≈ 2.29 µM)
  MIC90: 4 µg/mL (≈ 9.14 µM)
Saccharomyces cerevisiae [22]
  MIC50: 0.125 µg/mL (≈ 0.286 µM)
  MIC90: 0.5 µg/mL (≈ 1.14 µM)
[23]
  MIC50: 0.06 µg/mL (≈ 0.137 µM)
  MIC90: 0.125 µg/mL (≈ 0.286 µM)
Trichosporon asahii [24]
  MIC50: 0.06 µg/mL (≈ 0.137 µM)
  MIC90: 0.125 µg/mL (≈ 0.286 µM)
Rhodotorula mucilaginosa [25]
  MIC50: 1 µg/mL (≈ 2.29 µM)
  MIC90: 4 µg/mL (≈ 9.14 µM)

## C[C@@H](c1ncncc1F)[C@](O)(Cn1cncn1)c1ccc(F)cc1F [VORICONAZOLE]
Rhodotorula mucilaginosa [1]
  MIC50: 2 µg/mL (≈ 5.73 µM)
  MIC90: 8 µg/mL (≈ 22.9 µM)
[2]
  MIC50: 0.03 µg/mL (≈ 0.0859 µM)
  MIC90: 0.125 µg/mL (≈ 0.358 µM)
Trichosporon [3]
  MIC50: 0.06 µg/mL (≈ 0.172 µM)
  MIC90: 0.25 µg/mL (≈ 0.716 µM)
Trichosporon inkin [4]
  MIC50: 0.03 µg/mL (≈ 0.0859 µM)
  MIC90: 0.125 µg/mL (≈ 0.358 µM)
Saccharomyces cerevisiae [5]
  MIC50: 0.125 µg/mL (≈ 0.358 µM)
  MIC90: 0.25 µg/mL (≈ 0.716 µM)
Rhodotorula mucilaginosa [6]
  MIC50: 2 µg/mL (≈ 5.73 µM)
  MIC90: 8 µg/mL (≈ 22.9 µM)
[7]
  MIC50: 0.06 µg/mL (≈ 0.172 µM)
  MIC90: 0.25 µg/mL (≈ 0.716 µM)
Magnusiomyces capitatus [8]
  MIC50: 0.03 µg/mL (≈ 0.0859 µM)
  MIC90: 0.06 µg/mL (≈ 0.172 µM)
[9]
  MIC50: 0.06 µg/mL (≈ 0.172 µM)
  MIC90: 0.25 µg/mL (≈ 0.716 µM)
Magnusiomyces capitatus [10]
  MIC50: 0.06 µg/mL (≈ 0.172 µM)
  MIC90: 0.25 µg/mL (≈ 0.716 µM)
Trichosporon asahii [11]
  MIC50: 0.06 µg/mL (≈ 0.172 µM)
  MIC90: 0.25 µg/mL (≈ 0.716 µM)
Trichosporon inkin [12]
  MIC50: 0.06 µg/mL (≈ 0.172 µM)
  MIC90: 0.25 µg/mL (≈ 0.716 µM)
[13]
  MIC50: 0.03 µg/mL (≈ 0.0859 µM)
  MIC90: 0.125 µg/mL (≈ 0.358 µM)
Trichosporon [14]
  MIC50: 0.03 µg/mL (≈ 0.0859 µM)
  MIC90: 0.125 µg/mL (≈ 0.358 µM)
Magnusiomyces capitatus [15]
  MIC50: 0.06 µg/mL (≈ 0.172 µM)
  MIC90: 0.25 µg/mL (≈ 0.716 µM)
[16]
  MIC50: 0.06 µg/mL (≈ 0.172 µM)
  MIC90: 0.25 µg/mL (≈ 0.716 µM)
Magnusiomyces capitatus [17]
  MIC50: 0.03 µg/mL (≈ 0.0859 µM)
  MIC90: 0.06 µg/mL (≈ 0.172 µM)
[18]
  MIC50: 0.06 µg/mL (≈ 0.172 µM)
  MIC90: 0.25 µg/mL (≈ 0.716 µM)
Saccharomyces cerevisiae [19]
  MIC50: 0.125 µg/mL (≈ 0.358 µM)
  MIC90: 0.25 µg/mL (≈ 0.716 µM)
[20]
  MIC50: 0.06 µg/mL (≈ 0.172 µM)
  MIC90: 0.25 µg/mL (≈ 0.716 µM)
Rhodotorula mucilaginosa [21]
  MIC50: > 16 µg/mL
  MIC90: > 16 µg/mL
Saccharomyces cerevisiae [22]
  MIC50: 0.03 µg/mL (≈ 0.0859 µM)
  MIC90: 0.125 µg/mL (≈ 0.358 µM)
[23]
  MIC50: 0.03 µg/mL (≈ 0.0859 µM)
  MIC90: 0.125 µg/mL (≈ 0.358 µM)
Trichosporon asahii [24]
  MIC50: 0.03 µg/mL (≈ 0.0859 µM)
  MIC90: 0.125 µg/mL (≈ 0.358 µM)
Rhodotorula mucilaginosa [25]
  MIC50: > 16 µg/mL
  MIC90: > 16 µg/mL
